# Experimental data reported in ChEMBL document CHEMBL1146609, “Synthesis of water-soluble prodrugs of BMS-191011: a maxi-K channel opener targeted for post-stroke neuroprotection” (Bioorg Med Chem Lett, 2003).
# Values joined by “and” are separate entries in the source; they are usually repeats but may differ in a detail not shown here. Identical values can stand only once.
# Tests used:
# [1] = organism: Rattus norvegicus; test: Percentage converted to BMS-191011 after 30 min incubation in rat plasma at 37 degree C; type: ADME, organism-based; details: 0.5 h
# How it was run: (§1)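 Prodrug was incubated in rat plasma for 30 min at 37 °C. The percentage converted to the parent BMS-191011 was then determined.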
# [2] = Solubility in water at 5.5 pH; type: physicochemical; details: pH 5.5, read-out: S
# How it was run: (§2)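 Aqueous solubility (mg/mL), measured with the pH of the resulting solution recorded.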
# [3] = Solubility in water at 7.2 pH; type: physicochemical; details: pH 7.2, read-out: S; how it was run: as §2
# [4] = […] expressed as percentage of compound remains at 24 hr in PEG400/Water, 1:1; type: ADME, organism-based; details: read-out: Prodrug remains
# How it was run: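 Chemical stability in PEG400/water (1:1) solution, given as the percentage of prodrug remaining after 24 h.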
# [5] = Solubility in deionized water; type: physicochemical; details: read-out: S
# How it was run: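 Solubility of the prodrug (mg/mL) in deionized water.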
# [6] = Area under curve was determined; type: ADME, organism-based; details: rat, in vivo
# How it was run: (§3)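 Male SD rats (N=3) given prodrug by IV infusion at 1.7 mg/kg (equivalent to 1 mg/kg parent), vehicle PEG-400/water 1:1. Blood samples were mixed at once with an equal volume of water, quenched with four volumes of acetonitrile and stored at -20 °C. Prodrug and parent were measured by two separate LC/MS/MS assays. Mean ±SD.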
# [7] = Volume distribution was determined; type: ADME, organism-based; details: rat, in vivo; read-out: Vdss; how it was run: as §3
# [8] = system: Rattus norvegicus; test: Percent reduction of neocortical infract volume in 28 rats after IV administration (2h post MCA) at a dose of […]; type: functional
# How it was run: (§4)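 Rat MCA occlusion model. Neocortical infarct volume was compared with vehicle controls (2% DMSO/98% propylene glycol) in the same study. Statistics by ANOVA with Dunnett's t-test, p<0.05; 28–29 animals per group.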
# [9] = system: Rattus norvegicus; test: Percent reduction of neocortical infract volume in 29 rats after IV administration (2h post MCA)at a dose of […]; type: functional; how it was run: as §4
# [10] = t1/2 (apparent elimination)of the compound was determined; type: ADME, organism-based; details: rat, in vivo; how it was run: as §3
# [11] = system: Rattus norvegicus; test: Percent reduction of neocortical infract volume in 28 rats after IV administration (2h post MCA)at a dose of […]; type: functional; how it was run: as §4
# [12] = Plasma clearance was determined; type: ADME, organism-based; details: rat; how it was run: as §3
# [13] = Solubility in water at 7.5 pH; type: physicochemical; details: pH 7.5, read-out: S
# [14] = Solubility in water at 2.4 pH; type: physicochemical; details: pH 2.4, read-out: S
# [15] = organism: Rattus norvegicus; test: […] expressed as percentage of compound remains at 24 hr in PEG400/Water, 1:1; Not stable; type: ADME, organism-based
# [16] = organism: Rattus norvegicus; test: Percentage converted to BMS-191011 after 30 min incubation in rat plasma at 37 degree C; Converted to an unknown compound; type: ADME, organism-based; details: 0.5 h; how it was run: as §1
# [17] = Solubility in water at 4.2 pH; type: physicochemical; details: pH 4.2, read-out: S; how it was run: as §2
# [18] = Solubility in water at 7.0 pH; type: physicochemical; details: pH 7, read-out: S
# [19] = Solubility in water at 8.4 pH; type: physicochemical; details: pH 8.4
smiles,measurement,setting,value
O=c1oc(-c2ccc(C(F)(F)F)cc2)nn1Cc1cc(Cl)ccc1OP(=O)(O)O,Conversion,[1],0%
same,solubility,[2],4900 µg/mL
same,solubility,[3],14600 µg/mL
CS(=O)(=O)[O-].C[N+](C)(C)CCCC(=O)OCOc1ccc(Cl)cc1Cn1nc(-c2ccc(C(F)(F)F)cc2)oc1=O,Conversion,[1],> 80%
same,remaining at 24 h,[4],> 97%
same,solubility,[5],> 25000 µg/mL
same,AUC,[6],1260 ng·h/mL
same,Vd,[7],2.6 L/kg
same,Reduction,[8],-13%
same,Reduction,[9],-16%
same,half-life,[10],2.7 h
same,Reduction,[11],-14% and -12% and -17%
same,clearance,[12],22.9 mL/min/kg
CS(=O)(=O)[O-].C[N+](C)(C)CCOC(=O)Oc1ccc(Cl)cc1Cn1nc(-c2ccc(C(F)(F)F)cc2)oc1=O,Conversion,[1],100%
same,remaining at 24 h,[4],72%
O=C(OCOP(=O)(O)O)Oc1ccc(Cl)cc1Cn1nc(-c2ccc(C(F)(F)F)cc2)oc1=O,solubility,[13],4 µg/mL
same,solubility,[14],55 µg/mL
same,Prodrug remains,[15],Not stable
CS(=O)(=O)[O-].C[N+](C)(C)CCCC(=O)Oc1ccc(Cl)cc1Cn1nc(-c2ccc(C(F)(F)F)cc2)oc1=O,Conversion,[1],95%
same,remaining at 24 h,[4],> 90%
same,solubility,[5],> 4000 µg/mL
CS(=O)(=O)[O-].C[N+](C)(C)CC(=O)c1ccc(Cl)cc1Cn1nc(-c2ccc(C(F)(F)F)cc2)oc1=O,remaining at 24 h,[4],> 90%
O=c1oc(-c2ccc(C(F)(F)F)cc2)nn1Cc1cc(Cl)ccc1O,AUC,[6],52.4 ng·h/mL
same,half-life,[10],1.2 h
CS(=O)(=O)[O-].C[N+](C)(C)CCC(=O)Oc1ccc(Cl)cc1Cn1nc(-c2ccc(C(F)(F)F)cc2)oc1=O,Conversion,[1],100%
same,remaining at 24 h,[4],> 90%
same,solubility,[5],> 4000 µg/mL
CS(=O)(=O)[O-].C[N+](C)(C)CC(=O)OCOc1ccc(Cl)cc1Cn1nc(-c2ccc(C(F)(F)F)cc2)oc1=O,Conversion,[16],Converted to an unknown compound
same,solubility,[17],4500 µg/mL
O=c1oc(-c2ccc(C(F)(F)F)cc2)nn1Cc1cc(Cl)ccc1OCOP(=O)(O)O,Prodrug remains,[15],Not stable
same,solubility,[18],6100 µg/mL
same,solubility,[19],> 16000 µg/mL
